24 compounds from PubChem BioAssay AID624038 (The Scripps Research Institute Molecular Screening Center, 2012) can be followed below.

Screen size: about 360,000 compounds; about 1,100 (0.31%) were called active. Many of the other results were omitted from the sample, so actives are more common in it than they were. A number with no mark means an inactive call.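 Rule for the calls: active = activation above the run cutoff, the mean activation of all test compounds plus 3 SD (cut at about 18% in these data); inactive = the rest.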

Muscarinic acetylcholine receptor M5 (Homo sapiens), sequence (P08912 whole entry, looked up): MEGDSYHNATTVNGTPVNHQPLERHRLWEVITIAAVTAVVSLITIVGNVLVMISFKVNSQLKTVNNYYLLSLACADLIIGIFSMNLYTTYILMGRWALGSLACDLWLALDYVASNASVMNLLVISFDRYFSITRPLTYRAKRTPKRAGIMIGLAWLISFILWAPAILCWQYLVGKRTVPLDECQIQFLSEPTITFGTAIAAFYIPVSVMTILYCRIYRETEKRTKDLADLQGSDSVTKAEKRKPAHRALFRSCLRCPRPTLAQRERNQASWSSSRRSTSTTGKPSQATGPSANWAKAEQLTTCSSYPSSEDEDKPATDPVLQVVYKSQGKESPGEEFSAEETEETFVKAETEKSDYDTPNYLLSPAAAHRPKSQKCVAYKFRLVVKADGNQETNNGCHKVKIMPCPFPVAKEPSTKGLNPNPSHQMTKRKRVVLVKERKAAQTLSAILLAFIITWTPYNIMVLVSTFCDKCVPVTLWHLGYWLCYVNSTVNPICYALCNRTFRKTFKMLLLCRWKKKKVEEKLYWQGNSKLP

This assay has as its target Muscarinic acetylcholine receptor M5 (Homo sapiens) (UniProt P08912). Description: CHRM5 PAMs potentiating acetylcholine calcium signal – CHO-K1 cells, Fluo-8 calcium fluorescence, primary screen (AID 624038). Conditions: CHO-K1 hM5, Fluo-8 calcium, ACh EC20 PAM; at 3 µM; active compounds read high; 0% = ACh EC20, 100% = ACh EC100. In outline: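 System: CHO-K1 cell line with stable human muscarinic M5 receptor expression | Also added: EC20 acetylcholine as agonist stimulus | Compound: One concentration, 3 µM final (nominal) | Timing: Fluo-8 loading 80 min at 37 °C plus 30 min room temperature | Measured by: Fluo-8 calcium dye fluorescence, kinetic read | Read-out basis: % activation, ACh-normalized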
With `COC(=O)CN(C(=S)Nc1ccc(Cl)cc1)C1CC(=O)N(c2ccc(OC)cc2)C1=O` (centres undefined), the activation is -18.4%.

Take `O=C(NC1CCN(C(=S)NCc2ccco2)CC1)c1ccc(F)cc1`: the activation is -4.46%.

As for `CCN(C(=O)CSc1nnc(-c2ccncc2)o1)c1ccccc1`, the activation is -1.49%.

On to `Cc1cc(C)n(Cc2cnc(N3CCOCC3)s2)n1`, for which the activation is -0.72%.

Regarding `CCCCNC(=O)c1ccccc1NC(=O)C1=C(C)OCCS1`, the activation is -4.46%.

Take `Cc1ccc(-c2nnc(CN3CCN(C)CC3)o2)cc1`: the activation is 5.27%.

`Cc1cccn2c(=O)c3cc(C(=O)NCCN4CCOCC4)c(=N)n(Cc4cccnc4)c3nc12`: the activation is 28.1% (active).

Regarding `Cc1cccc(C(=O)NC2CCN(CC(=O)Nc3cccc(Cl)c3)CC2)c1`, the activation is -2.77%.

Turning to `CCOC(=O)c1cnc(-n2nc(C)cc2C)nc1-n1nc(C)cc1C`, the activation was 37.3% (active).

As for `Cc1ccc(C)c(OCc2cc(C(=O)N3CCN(c4cnccn4)CC3)no2)c1`, the activation is -8.08%.

On to `CCC(C)NC(=O)c1ccccc1NC(=O)c1ccccc1N(C)S(C)(=O)=O` (centres undefined), for which the activation is 2.75%.

Consider `CCOc1ccccc1NC(=O)NC1CCCCCCC1`, for which the activation is -0.6%.

With `COc1ccc(C(C(=O)NC2CCCCC2)N(C(=O)CCl)c2ccccc2Cl)cc1` (centres undefined), the activation is 28.1% (active).

As for `Cc1cc(C)n(-c2nnc(N3CCN(c4ccccc4)CC3)nn2)n1`, the activation is -0.36%.

For the compound `CCN(CC)C(=O)CSc1nnc(CNc2ccc(F)cc2)n1Cc1ccco1`, the activation was 26.3% (active).

With `CCOc1ccc(NC(=O)CN(C)C(=O)CCSc2ccc(F)cc2)cc1OCC`, the activation is -1.87%.

With `Cc1ccc(S(=O)(=O)NNC(=O)/C=C/c2cccc(F)c2)cc1`, the activation is -0.46%.

As for `CN(C)c1ccc(/C=N/NC(=O)c2ccc(Cn3cc(Br)cn3)o2)cc1`, the activation is -6.88%.

As for `O=C(CNc1cccc(S(=O)(=O)N2CCCCC2)c1)Nc1ccccc1F`, the activation was 2.99%.

In the case of `COCCNC(=O)C1CCCN(Cc2ccccc2Cl)CC1` (centres undefined), the activation is 0.83%.

In the case of `COc1ccccc1NC(=O)c1c(Br)cnn1C`, the activation was 0.59%.

In the case of `CCCCNC(=O)N(O)C1N(/N=C/c2ccccc2O)C(=S)SC1(C)C` (centres undefined), the activation is -0.6%.

As for `Cc1ccc(C(=O)NC2CCN(C(=O)Nc3ccc(F)cc3)CC2)cc1`, the activation is -2.54%.

`COC(=O)Cc1nc2c(N)nc(N)nc2[nH]c1=O`: the activation was 5.33%.
